Values belong to the molecule of their own block, whether it stands above or below them.
Key:
[1] = test system: intracellular tail of inducible T-cell co-stimulator; test: SPR binding to intracellular tail of inducible T-cell co-stimulator; settings: data not shown
[2] = test system: CD28 (biotinylated 41-residue phosphopeptide corresponding to cytoplasmic region of CD28); test: SPR binding to immobilized CD28 cytoplasmic phosphopeptide; settings: 25°C
[3] = CD thermal stability / transition curve at 222 nm; assay type: physicochemical; settings: following dissociation of the dimer
Summary of the method: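 Human Grb2 SH2 (residues 60–152) expressed as GST fusion in E. coli BL21(DE3); monomer and dimer split by gel filtration. 0.04 mg mL⁻¹ in PBS pH 7.4, 1.0 cm cell; 222 nm signal heated 20–80°C at 1.0°C min⁻¹. Tm from two-state fit, zero heat-capacity change. Samples heated to 50°C, cooled to 20°C, then rerun by far-UV CD and SEC (PBS, 280 nm).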

[4] = fluorescence and SEC; similar to Grb2 SH2 dimer dissociating at 40–45°C; ref [39]; cited from earlier work
[5] = SEC analysis of monomer/dimer state; assay type: physicochemical; settings: data not shown

Molecule: W121S: Grb2 SH2 mutant, Trp121 replaced by Ser, by site-directed mutagenesis
binding to intracellular tail of inducible T-cell co-stimulator [1]: could not bind | ability to bind to CD28 ([2]; monomer and dimer of W121S at 800, 1600, 3200, 6400 nM): loses the ability to bind to CD28

Ka,kin ([2]; association constant calculated from the two kinetic rate constants): 117000 M⁻¹
Molecule: monomer: SH2 domain of human Grb2 (residues 60–152), monomer fraction purified by gel filtration
temperature of denaturation of monomer [3]: around 60 °C

B1: Gads SH2: SH2 domain of Grb2-related adaptor downstream of Shc (Gads) (protein)
chain: WFHEGLSRHQAENLLMGKEVGFFIIRASQSSPGDFSISVRHEDDVQHFKVMRDNKGNYFLWTEKFPSLNKLVDYYRTNSISRQKQIFLRDRT
thermal transition (dimer to monomer) [4]: A similar transition was recently reported | oligomeric state [5]: exists as a monomer with a small population of dimers

Reference: publication PMC6435016 (Biophysics and Physicobiology, 2019)
